The text below walks through data of the array DNA melting data of Ke et al. (doi:10.1101/2024.01.08.574731).

Series [1] can be described thus: folding enthalpy; higher = less favourable; fluorescence melt of hairpins on a sequencing array, two-state fit. The conditions noted are these: sodium 0.088 M. The gist of the method: (§1)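 Folding enthalpy and melting temperature come from bootstrapped two-state fits to Cy3 fluorescence of library hairpins carrying annealed Cy3 and quencher oligos on a sequenced MiSeq flow cell. Imaging was done in 50 mM Na-HEPES pH 8.0, 25 mM NaCl, stepping by 2.5 °C up to 60 °C, and signals were normalised to pre-quench Cy3 and to control constructs. Results of four replicates were combined by inverse variance, and fitted temperatures were raised by 9.35 °C to match UV melts.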

Series [2] is described as follows: melting temperature; fluorescence melt of hairpins on a sequencing array, two-state fit, raised by 9.35 °C to match UV melts. The conditions noted are these: sodium 0.088 M. A digest of the protocol: as §1

For the sequence GATTGTGGAAACACAATC (((((((....))))))), in series [1], the folding enthalpy was -43.6 kcal/mol. In addition, in series [2], the Tm worked out at 56.8 °C.

GCAAACGAAAGTTATGC ((((((....))).))): in series [1], the folding enthalpy was -24.3 kcal/mol. Further, the Tm in series [2] came to 38.4 °C.

With ATTCAGAAATGAAT (((((....))))), in series [1], the folding enthalpy was -11.5 kcal/mol. In series [2], the Tm was 29.3 °C.

For GTGTTCCGAAAGGAGCAC (((.(((....))).))), the folding enthalpy in series [1] was -41.8 kcal/mol. Also, the Tm in series [2] amounted to 59.3 °C.

Regarding GCTATCGAAAGATTGAGC ((((((....)))..))), the folding enthalpy in series [1] is -20.5 kcal/mol. For the same sequence, the Tm in series [2] was found to be 32.9 °C.

For GCGGACGAAAGTCCTCGC ((((((....)))..))), the folding enthalpy in series [1] is -14.4 kcal/mol. The Tm in series [2] stood at 51.2 °C.

GGCCCAGGAAACCGGACC ((.((.(....).)).)): the folding enthalpy in series [1] is -27.4 kcal/mol. The Tm in series [2] is 33.5 °C.

Regarding GCCTGCGAAAGCAACGGC ((((((....)))..))), the folding enthalpy in series [1] was -23.6 kcal/mol. Further, the Tm in series [2] is 52.8 °C.

For the sequence GTGTTCGAAAGAAACAC ((((((....))).))), the folding enthalpy in series [1] is -28.1 kcal/mol. In addition, the Tm in series [2] turned out to be 47.1 °C.

For the sequence GAGATGGGAAACCATTTC ((.((((....)))).)), the folding enthalpy in series [1] was -26.8 kcal/mol. Also, the Tm in series [2] was 35 °C.

With GCGGTCGAAAGACTCGC ((((((....))).))), the folding enthalpy in series [1] is -29 kcal/mol. Moreover, in series [2], the Tm worked out at 54.6 °C.

As for GGCTTCGAAAGAACGCC ((((((....))).))), the folding enthalpy in series [1] was -22.7 kcal/mol. In addition, the Tm in series [2] is 50.9 °C.

In the case of GGCCCCGGAAACGGAGCC (((.(((....))).))), the folding enthalpy in series [1] is -31.1 kcal/mol. Further, the Tm in series [2] was 56.6 °C.

On to GCATATGGAAACGTATGC (((((.(....).))))), for which the folding enthalpy in series [1] was -33.3 kcal/mol. Besides, the Tm in series [2] was 47 °C.

Turning to GCGTATGTACGC ((((....)))), the folding enthalpy in series [1] was -22.4 kcal/mol. In addition, in series [2], the Tm was found to be 54.8 °C.

As to GGCAGCGAAAGCTCTGCC ((((((....)))..))), in series [1], the folding enthalpy was -24.5 kcal/mol. Also, in series [2], the Tm turned out to be 52.4 °C.

For the sequence CCATCGAAAGATGG (((((....))))), the folding enthalpy in series [1] is -23.3 kcal/mol. In addition, the Tm in series [2] was found to be 60.5 °C.

Consider CGATTCGGAAACGACTCG (((.(((....))).))), for which, in series [1], the folding enthalpy is -37.8 kcal/mol. Further, the Tm in series [2] worked out at 42.6 °C.

For GATCATAGAGATGATC ((((((....)))))), in series [1], the folding enthalpy was -30.1 kcal/mol. In addition, the Tm in series [2] stood at 44.5 °C.

Turning to GGGGAAGCGAAAGCTCCC (((..(((....)))))), the folding enthalpy in series [1] was -17.8 kcal/mol. For the same sequence, the Tm in series [2] amounted to 59.8 °C.

As for ATCACGAAAGTGAT (((((....))))), the folding enthalpy in series [1] was -25.6 kcal/mol. The Tm in series [2] stood at 54.8 °C.

On to GCTGTGCGAAAGCTCGGC ((.(.((....)).).)), for which, in series [1], the folding enthalpy was -24.6 kcal/mol. Besides, in series [2], the Tm came to 56 °C.

For GGGGGGGGAAACCTCCCC ((((.((....)).)))), in series [1], the folding enthalpy was -34 kcal/mol. For the same sequence, the Tm in series [2] worked out at 59.9 °C.

As to GGTCAACGAAAGTTACC (((.(((....)))))), the folding enthalpy in series [1] is -20.6 kcal/mol. In addition, the Tm in series [2] was 38.2 °C.

For the sequence GATCAGGTAACTGATC ((((((....)))))), in series [1], the folding enthalpy is -39.9 kcal/mol. For the same sequence, the Tm in series [2] amounted to 57.1 °C.

GAAGGCGAAAGCCCGTTC ((((((....)))..))): in series [1], the folding enthalpy was -12 kcal/mol. Further, in series [2], the Tm turned out to be 27.2 °C.

Turning to GATCCTTCTAGGATC ((((((...)))))), in series [1], the folding enthalpy was -30.6 kcal/mol. Moreover, in series [2], the Tm was 57.1 °C.

Consider GTATCACGAAAGTGTAC (((.(((....)))))), for which the folding enthalpy in series [1] is -18.1 kcal/mol. Moreover, the Tm in series [2] was 42.6 °C.

Take GTTAAGGGAAACCCTAAC ((((.((....)).)))): the folding enthalpy in series [1] is -14.2 kcal/mol. For the same sequence, in series [2], the Tm is 30.3 °C.

In the case of GGATGAGAAATCATCC ((((((....)))))), in series [1], the folding enthalpy is -42.4 kcal/mol. In addition, the Tm in series [2] stood at 52.9 °C.

In the case of GATCCGTATACGGATC ((((((....)))))), in series [1], the folding enthalpy was -45.4 kcal/mol. Further, the Tm in series [2] stood at 62.1 °C.

For the sequence GGTCCTGGAAACGGGACC (((((.(....).))))), the folding enthalpy in series [1] is -57.4 kcal/mol. Besides, the Tm in series [2] came to 57.3 °C.

Regarding GCCGTGGGAAACTGCGGC ((((..(....)..)))), in series [1], the folding enthalpy was -28.5 kcal/mol. Further, the Tm in series [2] came out at 53.9 °C.

Turning to GAGCTCGGAAACGGGCTC ((((.((....)).)))), the folding enthalpy in series [1] is -44.2 kcal/mol. Moreover, in series [2], the Tm was found to be 60.7 °C.

Turning to GGATATGGAAACATGTCC (((.(((....))).))), the folding enthalpy in series [1] was -30.4 kcal/mol. Moreover, the Tm in series [2] turned out to be 45.3 °C.

As to GTGACGCGAAAGCGCAC (((.(((....)))))), the folding enthalpy in series [1] was -15 kcal/mol. Also, in series [2], the Tm amounted to 58.8 °C.

Turning to GAAAGGGAAACCTTTC ((((((....)))))), the folding enthalpy in series [1] is -30 kcal/mol. Besides, the Tm in series [2] amounted to 47 °C.
